Experimental data collected from several papers.
Each line is one published result; the experiments were not run side by side.
Matrix: plasma

Structure (SMILES)	host	route	dose	setting	Tmax [h]
C=CC(=O)N1CC2CC(n3nc(-c4ccc(C(=O)Nc5ccccn5)cc4)c4c(N)ncnc43)CC2C1 (centres unmarked)	male Wistar rat	oral	3 mg/kg		0.25
N#Cc1[nH]nnc1-c1csc(-c2ccc(Cl)cc2)n1	male Sprague-Dawley rat	oral	10 mg/kg		1
CC(C)(O)[C@H]1CC[C@H](Nc2ccc3ncc(-c4cccc(C(F)(F)F)c4)n3n2)CC1	female Sprague-Dawley rat	oral	40 mg/kg		1
CCc1cc(OC)c2nccc(N3CCc4c(cc(Cn5ccnc5)cc4-c4cn(C)nc4C(F)(F)F)C3=O)c2c1	male Sprague-Dawley rat	oral	50 mg/kg		1.7
CCc1nc(C(N)=O)c(Nc2ccc(N3CCC(N4CCN(C)CC4)CC3)c(OC)c2)nc1NC1CCOCC1	male Sprague-Dawley rat	oral	10 mg/kg		11
CCOC(=O)[C@@]12C[C@@H]1[C@@H](n1ccc3c(NC)nc(C#Cc4ccc(Cl)s4)nc31)[C@H](O)[C@@H]2O	male Sprague-Dawley rat	oral	10 mg/kg		1.17
N#Cc1ccc(Nc2nc(N)cc(Oc3c(F)cc(-c4ccc(C#N)cc4)cc3F)n2)cc1	Sprague-Dawley rat	intravenous	1 mg/kg		0.08
CNCc1cc(-c2ccccc2F)n(S(=O)(=O)c2cccnc2)c1	Sprague-Dawley rat	oral	10 mg/kg		~1.1
Cc1c(-c2ccccc2)cccc1N1C(=O)c2cc(CN[C@H](C(=O)O)C(C)O)c(OCc3cccc(C#N)c3)cc2C1=O (some centres unmarked)	Sprague-Dawley rat	intravenous	5 mg/kg		0.08
Cc1cc(Nc2ccc(C(F)(F)F)nc2)n2nc(C(C)(F)F)nc2n1	rat	oral	200 mg/kg		12
O=C(Nc1cc(F)c(F)c(F)c1)c1ccc(F)c(S(=O)(=O)NCc2cccc(B(O)O)c2)c1	male Sprague-Dawley rat	oral	20 mg/kg		0.38
CCc1cc(C(=O)NC)c2nccc(N3CCc4c(cc(Cn5ccnc5)cc4-c4cn(C)nc4C(F)(F)F)C3=O)c2c1	male Sprague-Dawley rat	oral	50 mg/kg		1.7
Cl.Clc1ccc2c(c1)nc(N1CCNCC1)n2Cc1ccccc1	rat	oral	5 mg/kg		0.08
N#Cc1[nH]nnc1-c1cccc(-c2cc(F)cc(C(F)(F)F)c2)c1	male Sprague-Dawley rat	oral	10 mg/kg		0.8
Oc1c(Br)cc(Cl)c2cccnc12	Sprague-Dawley rat	subcutaneous	10 mg/kg		1.2
COc1nc(-c2cc(C)c(N[C@@H](C)c3cc(F)cc(F)c3)nn2)ccc1-n1cnc(C)c1	male Sprague-Dawley rat	intravenous	1 mg/kg	single dose	0.083
COc1cc(/C=C/C(=O)CC(=O)/C=C/c2ccc(O)c(OC)c2)ccc1O	male Sprague-Dawley rat	oral	100 mg/kg		0.167
